ChEMBL document CHEMBL4400518, “Synthesis, antimicrobial and cytotoxic activities, and molecular docking studies of N-arylsulfonylindoles containing an aminoguanidine, a semicarbazide, and a thiosemicarbazide moiety” (Eur J Med Chem, 2019)
Converted amounts (≈) assume the structure as drawn.

Columns and labels:
Type in all cases: functional
[1] = tested on: Escherichia coli; assay: Antibacterial activity against Escherichia coli CMCC 25922 measured after 24 hrs by ELISA; conditions: CMCC 25922, 24 h
How it was run: (§1)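 Broth microdilution MIC. Mid-log bacteria in MHB or TSB diluted 1000-fold, inoculated at 10^5 CFU/mL. Compounds added from DMSO stocks; final DMSO at most 0.05%. Incubation 24 h at 37 °C. Growth read as absorbance at 630 nm. MIC taken as the lowest concentration giving complete growth inhibition. Three independent experiments.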

[2] = tested on: Staphylococcus aureus; assay: Antibacterial activity against Staphylococcus aureus CMCC 25923 measured after 24 hrs by ELISA; conditions: CMCC 25923, 24 h; how it was run: as §1
[3] = tested on: Bacillus subtilis; assay: Antibacterial activity against Bacillus subtilis CMCC 63501 measured after 24 hrs by ELISA; conditions: CMCC 63501, 24 h; how it was run: as §1
[4] = tested on: Escherichia coli; assay: Antibacterial activity against Escherichia coli CMCC 44568 measured after 24 hrs by ELISA; conditions: CMCC 44568, 24 h; how it was run: as §1
[5] = tested on: Pseudomonas aeruginosa; assay: Antibacterial activity against Pseudomonas aeruginosa CMCC 10104 measured after 24 hrs by ELISA; conditions: CMCC 10104, 24 h; how it was run: as §1
[6] = tested on: Staphylococcus aureus; assay: Antibacterial activity against Staphylococcus aureus CMCC(B) 26003 measured after 24 hrs by ELISA; conditions: CMCC(B) 26003, 24 h; how it was run: as §1
[7] = tested on: Streptococcus pneumoniae; assay: Antibacterial activity against Streptococcus pneumoniae CMCC 31968 measured after 24 hrs by ELISA; conditions: CMCC 31968, 24 h
[8] = tested on: Enterococcus faecalis; assay: Antibacterial activity against Enterococcus faecalis CMCC 29212 measured after 24 hrs by ELISA; conditions: CMCC 29212, 24 h; how it was run: as §1
[9] = tested on: Pseudomonas aeruginosa; assay: Antibacterial activity against Pseudomonas aeruginosa CMCC 27853 measured after 24 hrs by ELISA; conditions: CMCC 27853, 24 h; how it was run: as §1
[10] = tested on: Streptococcus pyogenes; assay: Antibacterial activity against Streptococcus pyogenes CMCC 32067 measured after 24 hrs by ELISA; conditions: CMCC 32067, 24 h; how it was run: as §1

Structure (SMILES) | MIC [1] | MIC [2] | MIC [3] | MIC [4] | MIC [5] | MIC [6] | MIC [7] | MIC [8] | MIC [9] | MIC [10]
CC/C(=N/NC(=N)N)c1cn(S(=O)(=O)c2ccc(C)cc2)c2ccccc12 | 20.9 µM (≈ 8.01 µg/mL) | 10.4 µM (≈ 4 µg/mL) | 10.4 µM (≈ 4 µg/mL) | 20.9 µM (≈ 8.01 µg/mL) | > 334 µM | 5.22 µM (≈ 2 µg/mL) | 83.5 µM (≈ 32 µg/mL) | 20.9 µM (≈ 8.01 µg/mL) | 334 µM (≈ 128 µg/mL) | 5.22 µM (≈ 2 µg/mL)
NC(=O)N/N=C\c1cn(S(=O)(=O)c2ccccc2)c2ccccc12 | > 374 µM | 93.6 µM (≈ 32 µg/mL) | 93.6 µM (≈ 32 µg/mL) | > 374 µM | > 374 µM | 93.6 µM (≈ 32 µg/mL) | > 374 µM | > 374 µM | > 374 µM | > 374 µM
CC/C(=N/NC(N)=O)c1cn(S(=O)(=O)c2ccc(C)cc2)c2ccccc12 | > 333 µM | 83.3 µM (≈ 32 µg/mL) | 333 µM (≈ 128 µg/mL) | > 333 µM | > 333 µM | 333 µM (≈ 128 µg/mL) | > 333 µM | > 333 µM | > 333 µM | > 333 µM
C/C(=N/NC(N)=S)c1cn(S(=O)(=O)c2ccc(C)cc2)c2ccccc12 | 332 µM (≈ 128 µg/mL) | 332 µM (≈ 128 µg/mL) | 166 µM (≈ 64.1 µg/mL) | 332 µM (≈ 128 µg/mL) | > 332 µM | 332 µM (≈ 128 µg/mL) | > 332 µM | 332 µM (≈ 128 µg/mL) | 332 µM (≈ 128 µg/mL) | > 332 µM
C/C(=N/NC(N)=O)c1cn(S(=O)(=O)c2ccc(C)cc2)c2ccccc12 | > 346 µM | > 346 µM | 346 µM (≈ 128 µg/mL) | > 346 µM | > 346 µM | 346 µM (≈ 128 µg/mL) | > 346 µM | > 346 µM | > 346 µM | > 346 µM
CC/C(=N/NC(=N)N)c1cn(S(=O)(=O)c2ccccc2)c2ccccc12 | 43.4 µM (≈ 16 µg/mL) | 21.7 µM (≈ 8.01 µg/mL) | > 347 µM | 43.4 µM (≈ 16 µg/mL) | 43.4 µM (≈ 16 µg/mL) | 21.7 µM (≈ 8.01 µg/mL) | 10.8 µM (≈ 4 µg/mL) | 43.4 µM (≈ 16 µg/mL) | 173 µM (≈ 64.1 µg/mL) | 10.8 µM (≈ 4 µg/mL)
C/C(=N/NC(N)=S)c1cn(S(=O)(=O)c2ccccc2)c2ccccc12 | 344 µM (≈ 128 µg/mL) | 344 µM (≈ 128 µg/mL) | 172 µM (≈ 64.1 µg/mL) | 344 µM (≈ 128 µg/mL) | > 344 µM | 344 µM (≈ 128 µg/mL) | > 344 µM | > 344 µM | 344 µM (≈ 128 µg/mL) | > 344 µM

Second part, the compound after the results:

MIC [1] | MIC [2] | MIC [3] | MIC [4] | MIC [5] | MIC [6] | MIC [7] | MIC [8] | MIC [9] | MIC [10] | Structure (SMILES)
> 284 µM | > 284 µM | > 284 µM | > 284 µM | > 284 µM | 284 µM (≈ 128 µg/mL) | > 284 µM | > 284 µM | > 284 µM | > 284 µM | Cc1ccc(S(=O)(=O)n2cc(/C=N\NC(N)=S)c3cc(Br)ccc32)cc1
> 286 µM | > 286 µM | 8.93 µM (≈ 4.01 µg/mL) | > 286 µM | > 286 µM | 286 µM (≈ 128 µg/mL) | > 286 µM | > 286 µM | > 286 µM | > 286 µM | C/C(=N/NC(N)=O)c1cn(S(=O)(=O)c2ccc(C)cc2)c2ccc(Br)cc12
> 343 µM | > 343 µM | > 343 µM | > 343 µM | > 343 µM | 343 µM (≈ 128 µg/mL) | > 343 µM | > 343 µM | 343 µM (≈ 128 µg/mL) | > 343 µM | Cc1ccc(S(=O)(=O)n2cc(/C=N\NC(N)=S)c3ccccc32)cc1
> 294 µM | > 294 µM | > 294 µM | > 294 µM | > 294 µM | 294 µM (≈ 128 µg/mL) | > 294 µM | > 294 µM | > 294 µM | > 294 µM | NC(=S)N/N=C\c1cn(S(=O)(=O)c2ccccc2)c2ccc(Br)cc12
> 295 µM | > 295 µM | 9.22 µM (≈ 4.01 µg/mL) | > 295 µM | > 295 µM | 295 µM (≈ 128 µg/mL) | > 295 µM | > 295 µM | > 295 µM | > 295 µM | Cc1ccc(S(=O)(=O)n2cc(/C=N\NC(N)=O)c3cc(Br)ccc32)cc1
> 277 µM | > 277 µM | > 277 µM | > 277 µM | > 277 µM | > 277 µM | > 277 µM | > 277 µM | > 277 µM | > 277 µM | CC/C(=N/NC(N)=O)c1cn(S(=O)(=O)c2ccc(C)cc2)c2ccc(Br)cc12
268 µM (≈ 128 µg/mL) | 268 µM (≈ 128 µg/mL) | > 268 µM | 268 µM (≈ 128 µg/mL) | > 268 µM | 134 µM (≈ 64.2 µg/mL) | > 268 µM | > 268 µM | > 268 µM | > 268 µM | CC/C(=N/NC(N)=S)c1cn(S(=O)(=O)c2ccc(C)cc2)c2ccc(Br)cc12
